Results taken from article PMC4659352 (Molecular cancer therapeutics, 2014).
*1 amine or outer side, *2 acyl side, *3 side chain or, on linkers, in order; H or OH if unused. Where a SMILES comes first, the peptide text is derived from it. [ ]: non-standard residue; d: D form. γGlu = O=C(O)[C@H](CCC(=O)[*:2])N[*:1]

Experiments:
[1] = tested on: primary and metastatic tumor models; conditions: intratumoral or systemic injection; ref [22], [23]; cited from earlier work
CWR22Rv1 xenografts = assay: CWR22Rv1 subcutaneous xenograft therapy study; type: in vivo, mouse; conditions: 7 mg/kg tail vein at days 0, 3, 6, 9
LNCaP xenografts = assay: LNCaP subcutaneous xenograft therapy study; type: in vivo, mouse
PC3 = assay: MTT cell viability assay, PC3; type: cell-based, human; conditions: PSMA-null PC3, standard culture conditions with 10% fetal bovine serum, 72 hours
Summary of the method: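 PC3 cells (about 3,000 per well) were kept in RPMI-1640 with 10% FBS, 1% pen/strep and 2 mmol/L L-glutamine at 37°C and 5% CO2. They were exposed to a concentration range of test compound for 72 hours. Viability was read by MTT, and IC50 was calculated.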

PC3 xenografts = conditions: PC3 (PSA-, PSMA-) xenograft, 7 mg/kg tail vein at days 0, 3, 6, 9
PSMA = PSMA (Homo sapiens, UniProt Q04609); assay: Protease digestion with purified recombinant PSMA monitored by MALDI-TOF; type: biochemical
PSMA, sequence (Q04609 whole entry): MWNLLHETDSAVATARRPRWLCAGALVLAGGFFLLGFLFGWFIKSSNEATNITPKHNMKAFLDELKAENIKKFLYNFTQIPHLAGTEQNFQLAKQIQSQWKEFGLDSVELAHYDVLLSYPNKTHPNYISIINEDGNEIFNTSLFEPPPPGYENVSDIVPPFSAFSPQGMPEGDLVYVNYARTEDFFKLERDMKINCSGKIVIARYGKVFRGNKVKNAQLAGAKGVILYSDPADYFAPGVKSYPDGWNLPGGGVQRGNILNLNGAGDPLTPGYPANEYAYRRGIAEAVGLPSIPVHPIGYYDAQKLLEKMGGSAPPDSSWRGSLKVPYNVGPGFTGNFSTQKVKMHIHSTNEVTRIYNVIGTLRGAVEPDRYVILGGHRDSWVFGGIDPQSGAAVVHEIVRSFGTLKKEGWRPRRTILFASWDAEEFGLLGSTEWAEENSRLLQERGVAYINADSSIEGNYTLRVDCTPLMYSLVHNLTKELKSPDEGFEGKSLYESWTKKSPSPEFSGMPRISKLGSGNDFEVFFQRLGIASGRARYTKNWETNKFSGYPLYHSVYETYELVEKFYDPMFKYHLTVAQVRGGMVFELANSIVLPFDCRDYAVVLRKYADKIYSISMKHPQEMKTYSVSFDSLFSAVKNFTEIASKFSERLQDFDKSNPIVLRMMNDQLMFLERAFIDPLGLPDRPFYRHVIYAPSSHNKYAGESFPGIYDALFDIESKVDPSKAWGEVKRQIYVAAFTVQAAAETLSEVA

[2] = Solubility of the propeptides at dosing; type: physicochemical; conditions: dissolved in DMSO and diluted in sterile PBS, 5% v/v DMSO
healthy nude mice = assay: Toxicity study in healthy nude mice; type: in vivo, mouse
human red blood cells = assay: Hemolysis assay with washed human red blood cells; type: cell-based; conditions: 1 µmol/L peptide, 2% v/v human RBC, 1 hour, 37°C
Summary of the method: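 Test compound was dissolved in DMSO and diluted in 1× PBS to 100, 10 and 1 µmol/L. It was incubated with washed human RBCs (2% v/v) for 1 hour at 37°C. RBCs in PBS alone served as zero lysis and 1% Triton X-100 as 100% lysis. Cells were pelleted and supernatant absorbance read at 540 nm, in triplicate.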

PSA = PSA substrate sequence used in PSA1 and PSA2; ref [27]; cited from earlier work
[3] = 7 mg/kg tail vein at days 0, 3, 6, 9

CC(C)C[C@H](NC(=O)[C@H](CC(C)C)NC(=O)[C@@H](CCCCN)NC(=O)[C@H](CC(C)C)NC(=O)[C@H](CC(C)C)NC(=O)[C@H](CCCCN)NC(=O)[C@@H](CCCCN)NC(=O)[C@@H](CC(C)C)NC(=O)[C@H](CC(C)C)NC(=O)[C@@H](CCCCN)NC(=O)[C@H](CCCCN)NC(=O)[C@H](CC(C)C)NC(=O)[C@@H](CC(C)C)NC(=O)[C@H](CCCCN)NC(=O)[C@@H](N)CC(C)C)C(N)=O [KLL, reference compound] (H-LK[dL]LK[dK]L[dL][dK]KLL[dK]LL-NH2)
effect on tumor growth [1]: inhibit the growth of primary and metastatic tumor models | tumor volume by day 28 relative to the γE-KLL arm (CWR22Rv1 xenografts): double the volume of the γE-KLL–treated arm | tumor growth compared with the saline control at day 9 (LNCaP xenografts; [3]): Inhibition of tumor growth

CC(C)C[C@H](NC(=O)[C@H](CC(C)C)NC(=O)[C@@H](CCCCN)NC(=O)[C@H](CC(C)C)NC(=O)[C@H](CC(C)C)NC(=O)[C@H](CCCCN)NC(=O)[C@@H](CCCCN)NC(=O)[C@@H](CC(C)C)NC(=O)[C@H](CC(C)C)NC(=O)[C@@H](CCCCN)NC(=O)[C@H](CCCCN)NC(=O)[C@H](CC(C)C)NC(=O)[C@@H](CC(C)C)NC(=O)[C@H](CCCCN)NC(=O)[C@@H](N)CC(C)C)C(=O)N[C@@H](CCC(=O)N[C@@H](CCC(=O)N[C@@H](CCC(=O)N[C@@H](CCC(=O)N[C@@H](CCC(=O)N[C@@H](CCC(=O)N[C@@H](CCC(=O)O)C(=O)O)C(=O)O)C(=O)O)C(=O)O)C(=O)O)C(=O)O)C(=O)O [γE-KLL] (H-LK[dL]LK[dK]L[dL][dK]KLL[dK]LL[γGlu][γGlu][γGlu][γGlu][γGlu][γGlu]E-OH; N-terminus assumed)
toxicity in PC3 (PC3): no toxicity | therapeutic effect in PC3 tumors (PC3 xenografts): No therapeutic effect | cleavage of the γ-linked glutamic acid inhibitory domain by PSMA (PSMA; 50 µg peptide, 5 µg PSMA, 4 hours, 37°C, pH 7.8, MALDI-TOF): Cleavage of γ-linked glutamic acid residues from the peptide sequence by PSMA was detected | degradation by PSMA in the presence of EDTA (PSMA; PSMA with EDTA in the buffer, MALDI-TOF): no degradation | dose above which solubility issues became apparent [2]: above 10 mg/kg | toxicity in healthy nude mice (healthy nude mice): nontoxic | Treated tumor/Control tumor (T/C) ratio at day 28 (CWR22Rv1 xenografts): 0.3 | Treated tumor/Control tumor (T/C) ratio at day 28 (LNCaP xenografts; [3]): 0.3 | tumor growth compared with the saline control at day 9 (LNCaP xenografts; [3]): Inhibition of tumor growth | tumor volume at day 28 (LNCaP xenografts; 7 mg/kg tail vein at days 0, 3, 6, 9, n = 10 mice): 220.3 ± 44.6 mm^3

H-DDDDDDDLKLLKKLLKKLLKLL-NH2 [D7-KLL-NH2]
hemolysis at 1 µmol/L (human red blood cells): little hemolytic activity

H-LKLLKKLLKKLLKLLDDDDDDD-OH [KLL-D7-OH]
hemolysis at 1 µmol/L (human red blood cells): minimal hemolysis

SSKLQ [SSLQ, serine–serine–lysine–leucine–glutamine]
kcat/km (PSA): 23.6 s^−1 (mol/L)^−1
